Measured values reported in ChEMBL document CHEMBL1177891, “Synthesis and bioassay of pyrrolyl oxazolines and thiazolines” (2010).
Converted amounts (≈) assume the structure as drawn.

Columns and labels:
Format in all cases: functional
[1] = test system: Aspergillus niger; assay: Antifungal activity against Aspergillus niger at 100 ug/disk after 48 hrs by disk diffusion method; settings: read-out: IZ
Outline: (§1)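 Fungi from NCIM on nutrient agar plates, pre-inoculated. 6 mm paper discs carrying 100 or 200 μg compound in DMSO applied. Plates incubated at 37 °C and inhibition zone diameter measured at 48 h. Ketoconazole control.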

[2] = test system: Curvularia lunata; assay: Antifungal activity against Curvularia lunata at 100 ug/disk after 48 hrs by disk diffusion method; settings: read-out: IZ; outline: as §1
[3] = test system: Bacillus subtilis; assay: Antibacterial activity against Bacillus subtilis at 200 ug/disk after 24 hrs by disk diffusion method; settings: read-out: IZ
Outline: (§2)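 Agar disc diffusion on nutrient agar with NCIM bacteria. 6 mm sterile paper discs moistened with compound in DMSO (100 or 200 μg/disc) placed on pre-inoculated plates. Incubated at 37 °C; growth-inhibition zone diameter measured after 24 h. Chloramphenicol control.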

[4] = test system: Klebsiella pneumoniae; assay: Antibacterial activity against Klebsiella pneumoniae at 100 ug/disk after 24 hrs by disk diffusion method; settings: read-out: IZ; outline: as §2
[5] = test system: Proteus vulgaris; assay: Antibacterial activity against Proteus vulgaris at 200 ug/disk after 24 hrs by disk diffusion method; settings: read-out: IZ; outline: as §2
[6] = test system: Staphylococcus aureus; assay: Antibacterial activity against Staphylococcus aureus at 100 ug/disk after 24 hrs by disk diffusion method; settings: read-out: IZ; outline: as §2
[7] = test system: Klebsiella pneumoniae; assay: Antibacterial activity against Klebsiella pneumoniae at 200 ug/disk after 24 hrs by disk diffusion method; settings: read-out: IZ; outline: as §2
[8] = test system: Curvularia lunata; assay: Antifungal activity against […] lunata at 200 ug/disk after 48 hrs by disk diffusion method; settings: read-out: IZ; outline: as §1
[9] = test system: Radical scavenging activity; assay: Antioxidant activity assessed as DPPH radical scavenging activity at 100 uM
Outline: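 Compound (100 μM) added to 100 μM DPPH in dioxane/ethanol. Kept at ambient temperature 20 min, then absorbance read at 517 nm. Percent DPPH scavenging taken from difference between test and control.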

[10] = test system: Fusarium solani; assay: Antifungal activity against Fusarium solani at 100 ug/disk after 48 hrs by disk diffusion method; settings: read-out: IZ; outline: as §1
[11] = test system: Fusarium solani; assay: Antifungal activity against Fusarium solani at 200 ug/disk after 48 hrs by disk diffusion method; settings: read-out: IZ; outline: as §1
[12] = Antioxidant activity assessed as increase in reducing power at 100 uM
Outline: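 Oyaizu method. Compound at 100 μM in methanol mixed with 0.2 M phosphate buffer pH 6.6 and 1% potassium ferricyanide, 50 °C for 20 min. 10% TCA added, then centrifuged 3000 rpm for 10 min. Upper layer mixed with water and 0.1% FeCl3; absorbance read at 700 nm.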

[13] = test system: Staphylococcus aureus; assay: Antibacterial activity against Staphylococcus aureus at 200 ug/disk after 24 hrs by disk diffusion method; settings: read-out: IZ; outline: as §2
[14] = test system: Bacillus subtilis; assay: Antibacterial activity against Bacillus subtilis at 100 ug/disk after 24 hrs by disk diffusion method; settings: read-out: IZ; outline: as §2
[15] = test system: Aspergillus niger; assay: Antifungal activity against Aspergillus niger at 200 ug/disk after 48 hrs by disk diffusion method; settings: read-out: IZ; outline: as §1
[16] = Antioxidant activity assessed as inhibition of nitric oxide production at 100 uM
Outline: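 Sodium nitroprusside ([…]) in phosphate buffer pH 7.4 incubated with 100 μM compound (dioxane/methanol) at 25 °C for 120 min; solvent-only control. Aliquots mixed 1:1 with Griess reagent (1% sulfanilamide, 0.1% N-naphthylethylenediamine, 2% phosphoric acid). Absorbance at 546 nm, triplicate.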

[17] = test system: Proteus vulgaris; assay: Antibacterial activity against Proteus vulgaris at 100 ug/disk after 24 hrs by disk diffusion method; settings: read-out: IZ; outline: as §2
[18] = test system: Aspergillus niger; assay: Antifungal activity against Aspergillus niger after 48 hrs by microdilution susceptibility assay
Outline: (§3)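 Fungal strains from NCIM. Microdilution: stocks at 800 μg/ml in DMSO, two-fold dilutions 400 down to 6.25 μg/ml, wells inoculated with fungal suspension, incubated 36 °C for 48 h. MIC read as lowest concentration without turbidity. Ketoconazole reference.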

[19] = test system: Curvularia lunata; assay: Antifungal activity against Curvularia lunata after 48 hrs by microdilution susceptibility assay; outline: as §3
[20] = test system: Fusarium solani; assay: Antifungal activity against Fusarium solani after 48 hrs by microdilution susceptibility assay; outline: as §3
[21] = test system: Bacillus subtilis; assay: Antibacterial activity against Bacillus subtilis after 24 hrs by microdilution susceptibility assay
Outline: (§4)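 Bacterial strains from NCIM. Broth microdilution: stocks at 800 μg/ml in DMSO, two-fold dilutions 400, 200, 100 ... 6.25 μg/ml, wells inoculated with bacterial suspension, 36 °C for 24 h. MIC = lowest concentration with no turbidity (no visible growth). Chloramphenicol as reference.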

[22] = test system: Proteus vulgaris; assay: Antibacterial activity against Proteus vulgaris after 24 hrs by microdilution susceptibility assay; outline: as §4
[23] = test system: Klebsiella pneumoniae; assay: Antibacterial activity against Klebsiella pneumoniae after 24 hrs by microdilution susceptibility assay; outline: as §4
[24] = test system: Staphylococcus aureus; assay: Antibacterial activity against Staphylococcus aureus after 24 hrs by microdilution susceptibility assay; outline: as §4

| SMILES | zone of inhibition at 100 µg/disc [1] [mm] | zone of inhibition at 100 µg/disc [2] [mm] | zone of inhibition at 200 µg/disc [3] [mm] | zone of inhibition at 100 µg/disc [4] [mm] | zone of inhibition at 200 µg/disc [5] [mm] | zone of inhibition at 100 µg/disc [6] [mm] | zone of inhibition at 200 µg/disc [7] [mm] | zone of inhibition at 200 µg/disc [8] [mm] | inhibition [9] [%] | zone of inhibition at 100 µg/disc [10] [mm] | zone of inhibition at 200 µg/disc [11] [mm] | inhibition [12] [%] | zone of inhibition at 200 µg/disc [13] [mm] | zone of inhibition at 100 µg/disc [14] [mm] | zone of inhibition at 200 µg/disc [15] [mm] | inhibition [16] [%] | zone of inhibition at 100 µg/disc [17] [mm] | further results |
| --- | --- | --- | --- | --- | --- | --- | --- | --- | --- | --- | --- | --- | --- | --- | --- | --- | --- | --- |
| Cc1ccc(S(=O)(=O)c2c[nH]cc2S(=O)(=O)CC2=NCCO2)cc1 | 17 | 17 | 14 | 10 | 13 | 12 | 13 | 21 | 76.1 | 18 | 20 | 77.3 | 15 | 13 | 21 | 78.5 | 11 |  |
| O=S(=O)(/C=C/S(=O)(=O)c1ccccc1)CC1=NCCS1 | 26 | 24 | 23 | 19 | 18 | 21 | 21 | 26 | 29.3 | 26 | 29 | 29.3 | 24 | 22 | 28 | 30.4 | 17 |  |
| CC(=O)N1CCN(c2ccc(OCC3COC(Cn4ccnc4)(c4ccc(Cl)cc4Cl)O3)cc2)CC1 (stereo unspecified) [KETOCONAZOLE] | 36 | 41 |  |  |  |  |  | 44 |  | 38 | 42 |  |  |  | 39 |  |  | MIC [18]: 6.25 µg/mL (≈ 11.8 µM); MIC [19]: 6.25 µg/mL (≈ 11.8 µM); MIC [20]: 12.5 µg/mL (≈ 23.5 µM) |
| O=S(=O)(CC1=NCCO1)c1c[nH]cc1S(=O)(=O)c1ccccc1 | 20 | 19 | 18 | 14 | 15 | 15 | 17 | 23 | 88.3 | 18 | 22 | 86.8 | 19 | 16 | 22 | 87.7 | 13 |  |
| O=C(N[C@H](CO)[C@H](O)c1ccc([N+](=O)[O-])cc1)C(Cl)Cl [CHLORAMPHENICOL] |  |  | 44 | 37 | 45 | 35 | 42 |  |  |  |  |  | 41 | 38 |  |  | 42 | MIC [21]: 6.25 µg/mL (≈ 19.3 µM); MIC [22]: 12.5 µg/mL (≈ 38.7 µM); MIC [23]: 6.25 µg/mL (≈ 19.3 µM); MIC [24]: 6.25 µg/mL (≈ 19.3 µM) |
| Cc1cc(C(C)(C)C)c(O)c(C(C)(C)C)c1 |  |  |  |  |  |  |  |  |  |  |  | 92.3 |  |  |  |  |  |  |
| O=S(=O)(CC1=NCCO1)c1c[nH]cc1S(=O)(=O)c1ccc(Cl)cc1 | 21 | 20 | 19 | 15 | 14 | 17 | 17 | 23 | 91.5 | 21 | 23 | 89.4 | 19 | 16 | 22 | 92.1 | 12 |  |
| Cc1ccc(S(=O)(=O)c2c[nH]cc2S(=O)(=O)CC2=NCCS2)cc1 | 31 | 28 | 24 | 20 | 19 | 23 | 21 | 32 | 23.2 | 29 | 31 | 22.9 | 26 | 22 | 35 | 23.7 | 17 |  |
| Cc1ccc(S(=O)(=O)/C=C/S(=O)(=O)CC2=NCCO2)cc1 | 14 | 18 | 11 |  |  | 10 |  | 19 | 73.9 | 14 | 17 | 73.5 | 13 | 9 | 16 | 74.2 |  |  |
| O=S(=O)(/C=C/S(=O)(=O)c1ccc(Cl)cc1)CC1=NCCO1 | 17 | 18 | 14 | 10 | 10 | 13 | 12 | 20 | 86.6 | 16 | 19 | 82.7 | 15 | 12 | 20 | 85.5 | 9 |  |
| O=C1O[C@H]([C@@H](O)CO)C(O)=C1O |  |  |  |  |  |  |  |  | 95.4 |  |  |  |  |  |  | 96.9 |  |  |
| O=S(=O)(/C=C/S(=O)(=O)c1ccccc1)CC1=NCCO1 | 17 | 16 | 12 |  |  | 11 |  | 18 | 83.7 | 14 | 15 | 79.5 | 13 | 10 | 19 | 82.1 |  |  |
| Cc1ccc(S(=O)(=O)/C=C/S(=O)(=O)CC2=NCCS2)cc1 | 20 | 21 | 21 | 17 | 18 | 20 | 20 | 24 | 22.2 | 22 | 25 | 21.2 | 23 | 19 | 23 | 21.7 | 15 |  |
| O=S(=O)(/C=C/S(=O)(=O)c1ccc(Cl)cc1)CC1=NCCS1 | 27 | 24 | 31 | 22 | 22 | 27 | 23 | 28 | 33.5 | 29 | 31 | 28.3 | 28 | 29 | 29 | 32.3 | 21 |  |
